How the values were obtained:
Rattus norvegicus [1] = assay: Antihypertensive activity in Norwegian albino rat assessed as inhibition of DOCA salt-induced systolic blood pressure at 10 mg/kg, po after 15 mins by non-invasive tail-cuff method; assay type: functional; conditions: Artery, 0.25 h
Rattus norvegicus [2] = assay: Antihypertensive activity in Norwegian albino rat assessed as inhibition of DOCA salt-induced systolic blood pressure at 10 mg/kg, po after 240 mins by non-invasive tail-cuff method; assay type: functional; conditions: Artery, 4 h
Outline: (§1)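 Male rats (200–250 g), uninephrectomized under pentobarbital (50 mg/kg i.p.); one week later DOCA s.c. 30–50 mg/kg/week, with 1% w/v NaCl in drinking water. Groups of six, trained in restrainer, tail warmed at 33–34 °C. Compound in 0.5% CMC, 10 mg/kg orally. Systolic pressure read by tail-cuff before dosing and from 1 h after; three readings averaged. ANOVA.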

Rattus norvegicus [3] = assay: Antiinflammatory activity in Norwegian albino rat assessed as inhibition of carrageenan-induced paw edema at 100 mg/kg, po after administered 60 mins prior to carrageenan-challenge measured after 5 hrs; assay type: functional
Outline: (§2)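 Compound given orally as 100 mg/kg suspension in 0.5% CMC. 60 min later, carrageenan injected sub-plantar into the left hind paw. Paw volume measured within 30 s of injection, then at 1–5 h. % inhibition = [1−(Dt/Dc)]×100, where Dt and Dc are mean relative paw-volume changes in test and control. ANOVA.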

Rattus norvegicus [4] = assay: Antihypertensive activity in Norwegian albino rat assessed as inhibition of DOCA salt-induced systolic blood pressure at 10 mg/kg, po after 420 mins by non-invasive tail-cuff method; assay type: functional; conditions: Artery, 7 h; outline: as §1
Rattus norvegicus [5] = assay: Antihypertensive activity in Norwegian albino rat assessed as inhibition of DOCA salt-induced systolic blood pressure at 10 mg/kg, po after 60 mins by non-invasive tail-cuff method; assay type: functional; conditions: Artery, 1 h; outline: as §1
Rattus norvegicus [6] = assay: Antihypertensive activity in Norwegian albino rat assessed as inhibition of DOCA salt-induced systolic blood pressure at 10 mg/kg, po after 480 mins by non-invasive tail-cuff method; assay type: functional; conditions: Artery, 8 h; outline: as §1
Rattus norvegicus [7] = assay: Antihypertensive activity in Norwegian albino rat assessed as inhibition of DOCA salt-induced systolic blood pressure at 10 mg/kg, po after 30 mins by non-invasive tail-cuff method; assay type: functional; conditions: Artery, 0.5 h
Rattus norvegicus [8] = assay: Antihypertensive activity in Norwegian albino rat assessed as inhibition of DOCA salt-induced systolic blood pressure at 10 mg/kg, po after 300 mins by non-invasive tail-cuff method; assay type: functional; conditions: Artery, 5 h; outline: as §1
Rattus norvegicus [9] = assay: Antihypertensive activity in Norwegian albino rat assessed as inhibition of DOCA salt-induced systolic blood pressure at 10 mg/kg, po after 360 mins by non-invasive tail-cuff method; assay type: functional; conditions: Artery, 6 h; outline: as §1
Rattus norvegicus [10] = assay: Antihypertensive activity in Norwegian albino rat assessed as inhibition of DOCA salt-induced diastolic blood pressure at 10 mg/kg, po after 15 mins by invasive carotid artery cannulation method; assay type: functional; conditions: 0.25 h
Outline: (§3)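 Male rats (200–250 g), uninephrectomized and given DOCA s.c. (30–50 mg/kg/week) with 1% NaCl drinking water. Anesthetized with pentobarbital (35 mg/kg i.p.); left carotid artery cannulated and exteriorized. After recovery and a baseline reading, compound given orally by feeding needle. Diastolic pressure recorded via transducer at 15, 30, 60, 120 and 180 min. Mean ± S.E.M.; repeated-measures ANOVA.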

Rattus norvegicus [11] = assay: Antihypertensive activity in Norwegian albino rat assessed as inhibition of DOCA salt-induced diastolic blood pressure at 10 mg/kg, po after 30 mins by invasive carotid artery cannulation method; assay type: functional; conditions: 0.5 h; outline: as §3
Rattus norvegicus [12] = assay: Antihypertensive activity in Norwegian albino rat assessed as inhibition of DOCA salt-induced diastolic blood pressure at 10 mg/kg, po after 60 mins by invasive carotid artery cannulation method; assay type: functional; conditions: 1 h; outline: as §3
Rattus norvegicus [13] = assay: Antiinflammatory activity in Norwegian albino rat assessed as inhibition of carrageenan-induced paw edema at 100 mg/kg, po after administered 60 mins prior to carrageenan-challenge measured after 1 hr; assay type: functional; outline: as §2
Rattus norvegicus [14] = assay: Antiinflammatory activity in Norwegian albino rat assessed as inhibition of carrageenan-induced paw edema at 100 mg/kg, po after administered 60 mins prior to carrageenan-challenge measured after 3 hrs; assay type: functional; outline: as §2
Rattus norvegicus [15] = assay: Antihypertensive activity in Norwegian albino rat assessed as inhibition of DOCA salt-induced diastolic blood pressure at 10 mg/kg, po after 240 mins by invasive carotid artery cannulation method; assay type: functional; conditions: 4 h
Rattus norvegicus [16] = assay: Antihypertensive activity in Norwegian albino rat assessed as inhibition of DOCA salt-induced systolic blood pressure at 10 mg/kg, po after 120 mins by non-invasive tail-cuff method; assay type: functional; conditions: Artery, 2 h; outline: as §1
Rattus norvegicus [17] = assay: Antihypertensive activity in Norwegian albino rat assessed as inhibition of DOCA salt-induced systolic blood pressure at 10 mg/kg, po after 180 mins by non-invasive tail-cuff method; assay type: functional; conditions: Artery, 3 h; outline: as §1
Mus musculus = assay: Analgesic activity against acetic acid-induced writhing in Swiss albino mouse assessed as protection at 20 mg/kg, po; assay type: functional
Outline: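 Swiss albino mice (25–30 g), six per group, habituated 30 min individually in the test cage. Compound in 1% CMC given p.o. at 20 mg/kg. 1 h later, acetic acid injected i.p.; writhes (arching of back, body elongation, hind-limb extension) counted 5–15 min after injection. % inhibition = (n−n′)/n×100, where n and n′ are mean writhes in control and test.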

Rattus norvegicus [18] = assay: Antihypertensive activity in Norwegian albino rat assessed as inhibition of DOCA salt-induced diastolic blood pressure at 10 mg/kg, po after 120 mins by invasive carotid artery cannulation method; assay type: functional; conditions: 2 h; outline: as §3
Rattus norvegicus [19] = assay: Antihypertensive activity in Norwegian albino rat assessed as inhibition of DOCA salt-induced diastolic blood pressure at 10 mg/kg, po after 180 mins by invasive carotid artery cannulation method; assay type: functional; conditions: 3 h; outline: as §3
Rattus norvegicus [20] = assay: Gastrointestinal toxicity in albino rat assessed as ulcerogenic index at 50 mg/kg, po; assay type: organism-based; set-up: dose 50 mg/kg, route oral; conditions: in vivo
Outline: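 Albino rats (150–200 g), six per group, food but not water withheld 24 h. Compound given p.o. at 50 mg/kg; controls received 1% methyl cellulose. Rats fed 17 h, then killed; stomach opened along greater curvature and examined under 4× magnifier. Lesions scored as large (>2 mm), small (1–2 mm) or punctiform (<1 mm). Severity index = treated mean score minus control mean score.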

Structure (SMILES) | inhibition in vivo at 10 mg/kg (Rattus norvegicus [1]) [%] | inhibition in vivo at 10 mg/kg (Rattus norvegicus [2]) [%] | inhibition in vivo at 100 mg/kg (Rattus norvegicus [3]) [%] | inhibition in vivo at 10 mg/kg (Rattus norvegicus [4]) [%] | inhibition in vivo at 10 mg/kg (Rattus norvegicus [5]) [%] | inhibition in vivo at 10 mg/kg (Rattus norvegicus [6]) [%] | inhibition in vivo at 10 mg/kg (Rattus norvegicus [7]) [%] | inhibition in vivo at 10 mg/kg (Rattus norvegicus [8]) [%] | inhibition in vivo at 10 mg/kg (Rattus norvegicus [9]) [%] | inhibition in vivo at 10 mg/kg (Rattus norvegicus [10]) [%] | inhibition in vivo at 10 mg/kg (Rattus norvegicus [11]) [%] | inhibition in vivo at 10 mg/kg (Rattus norvegicus [12]) [%] | inhibition in vivo at 100 mg/kg (Rattus norvegicus [13]) [%] | inhibition in vivo at 100 mg/kg (Rattus norvegicus [14]) [%] | inhibition in vivo at 10 mg/kg (Rattus norvegicus [15]) [%] | inhibition in vivo at 10 mg/kg (Rattus norvegicus [16]) [%] | inhibition in vivo at 10 mg/kg (Rattus norvegicus [17]) [%] | Activity (Mus musculus) [%] | inhibition in vivo at 10 mg/kg (Rattus norvegicus [18]) [%] | UI (Rattus norvegicus [20]) | also measured
CCOC(=O)C1=C(C)NC(OC)N(CC(=O)c2ccc(Cl)cc2)C1c1ccc(Cl)cc1 (stereo unspecified) | 0.27 | 35.5 | 42 | 44 | 12.7 | 44.2 | 6.45 | 37.4 | 39.8 | 1.84 | 8.92 | 23.3 | 39.8 | 41 | 46.3 | 19.6 | 28.2 | 37.33 | 30.6 | 0.2 | inhibition in vivo at 10 mg/kg (Rattus norvegicus [19]): 38.1%
CCOC(=O)C1=C(C)NC(OC)N(CC(=O)c2ccc(OC)cc2)C1c1ccc(O)cc1 (stereo unspecified) | 0.27 | 23.3 | 39.9 | 29.4 | 12.7 | 31 | 1.43 | 26.3 | 28 |  |  |  | 37.6 | 38.2 |  | 19.6 | 21.6 |  |  |  | 
CCOC(=O)C1=C(C)NC(OC)N(CC(=O)c2ccccc2)C1c1ccc(Cl)cc1 (stereo unspecified) | 0.91 | 25.6 | 42 | 32.1 | 15.2 | 35.6 | 1.87 | 28.4 | 29.7 |  |  |  | 39.8 | 41 |  | 20.5 | 22.9 | 37.87 |  | 0.45 | 
CCOC(=O)C1=C(C)NC(OC)N(CC(=O)c2ccccc2)C1c1ccc(C)cc1 (stereo unspecified) | 0.59 | 36.8 | 38.9 | 44 | 13.7 | 45.5 | 1.87 | 38.3 | 42 | 2.2 | 9.79 | 23.1 | 37.8 | 37.9 | 48.7 | 17.4 | 28 |  | 30.6 |  | inhibition in vivo at 10 mg/kg (Rattus norvegicus [19]): 35.5%
CCOC(=O)C1=C(C)NC(OC)N(CC(=O)c2ccccc2)C1c1ccccc1 (stereo unspecified) | 0.59 | 23.3 | 42 | 29.4 | 13 | 31 | 1.43 | 26.3 | 28.7 |  |  |  | 39.8 | 41 |  | 19.6 | 21.6 | 40.14 |  | 0.16 | 
CCOC(=O)C1=C(C)NC(OC)N(CC(=O)c2ccc(Cl)cc2)C1c1ccccc1 (stereo unspecified) | 0.7 | 36.7 | 42 | 45 | 13.8 | 46.5 | 6.49 | 38.2 | 41.5 | 2.35 | 9.99 | 23 | 36.6 | 38.4 | 47.8 | 20.5 | 28 | 41.66 | 30.1 | 0.45 | inhibition in vivo at 10 mg/kg (Rattus norvegicus [19]): 37.8%
CCOC(=O)C1=C(C)NC(OC)N(CC(=O)c2ccc(OC)cc2)C1c1ccccc1 (stereo unspecified) | 1 | 36.8 | 42.6 | 45.1 | 13.8 | 46.5 | 6.49 | 38.3 | 41.6 | 1.84 | 8.97 | 23.5 | 37.1 | 38.4 | 47.8 | 20.5 | 28 | 45.8 | 30.1 | 0.74 | inhibition in vivo at 10 mg/kg (Rattus norvegicus [19]): 37.8%
CCOC(=O)C1=C(C)NC(OC)N(CC(=O)c2ccccc2)C1c1ccc(O)cc1 (stereo unspecified) | 0.59 | 27.8 | 42 | 33 | 15.2 | 35.5 | 1.87 | 28.5 | 31.4 |  |  |  | 39.8 | 40.9 |  | 21.8 | 23 | 40.33 |  | 0.18 | 
CC(C)Cc1ccc(C(C)C(=O)O)cc1 (stereo unspecified) [IBUPROFEN] |  |  |  |  |  |  |  |  |  |  |  |  |  |  |  |  |  | 62.55 |  | 1.97 | 
COc1ccc2c(c1)c(CC(=O)O)c(C)n2C(=O)c1ccc(Cl)cc1 [INDOMETHACIN] |  |  | 52.6 |  |  |  |  |  |  |  |  |  | 46.4 | 51.8 |  |  |  |  |  |  | 
COC(=O)C1=C(C)NC(C)=C(C(=O)OC)C1c1ccccc1[N+](=O)[O-] [NIFEDIPINE] | 1.29 | 35.5 |  | 45.5 | 12.9 | 46.6 | 4.44 | 44.2 | 44.5 | 2.51 | 11.7 | 23.6 |  |  | 48.4 | 19.7 | 25 |  | 30.8 |  | inhibition in vivo at 10 mg/kg (Rattus norvegicus [19]): 39.4%

— ChEMBL document CHEMBL1153580, “Synthesis and pharmacological investigation of 3-(substituted 1-phenylethanone)-4-(substituted phenyl)-1, 2, 3, 4-tetrahydropyrimidine-5-carboxylates” (Eur J Med Chem, 2009)
